# Bioassay records: PubChem, Broad Institute
# The list is not random: actives were taken first. Their share in the collection is about 4.4%.
# HSF1 inhib: HSF1 inhibition; NIH3T3-HGL HSE-luciferase, MG132-induced, luminescence 8 h; hits give low values; activity change, negative = inhibition, % at 7.5 µM (by protocol); 300,000 compounds, 0.77% hits; AID 2098;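 active = more than half of replicate wells show activity change below -50%, luminescence cut by over half; inconclusive = some wells, but at most half, below -50%; inactive = no replicate well below -50%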;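 also: luciferase reports HSF-1 transcriptional activity via heat shock element; 0% = median of DMSO wells and -100% = zero luminescence signal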
# T cruzi inh: T. cruzi replication inhibition. inhibition, % (no concentration beside the values). AID 1885. 300,000 compounds, 1.4% hits. T. cruzi beta-gal in NIH3T3, luminescence, 90 h;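 active = mean inhibition across valid replicates above about 55%, limit read from the data; inconclusive = mean below that limit but half or more replicates reach it; inactive = mean below it, under half of replicates reach it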;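 also: signal also drops with host cell toxicity which is not excluded here; 0% = plate median of DMSO wells and 100% = zero luminescence signal; higher percent means less beta-gal luminescence so fewer parasites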
#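 Assay system: NIH/3T3 host cells with β-galactosidase reporter T. cruzi; input: 5,000 host fibroblasts per well; compound: single 50 nL compound addition per well in DMSO; timing: ≥90 h infection period, 3 h prior cell attachment; measured by: GalScreen β-gal luminescence, detergent lysis, 60 min; evaluation: percent inhibition of parasite-derived β-gal signal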
# HSF-1 act: increases HSF-1 driven luciferase reporter signal; NIH3T3-HGL HSF-1 luciferase reporter, MG132, 8 h; 100% = twice DMSO control signal; activation, % at 9 µM; 300,000 compounds, 1.7% hits; AID 504408;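 active = mean replicate activation of at least 50% with a set share of replicates each reaching 50%; inconclusive = only one of those two conditions met; inactive = mean below 50% and too few replicates reaching it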;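 also: 0% = median of the neutral control wells and 100% = twice that signal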
# Calb FLC: affects C. albicans growth with fluconazole | C. albicans CaCi-2 + fluconazole, Alamar Blue growth, 48 h | 300,000 compounds, 0.57% hits | growth inhibition, % (no concentration beside the values) | AID 1979;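 active = growth inhibition above about 58% in most replicates, limit read from the data, passing the limit was not always enough; inconclusive = exactly half the replicates above a set limit; inactive = most replicates below a set limit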;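 also: all wells also contain fluconazole at 8 µg/ml as a sub-toxic cotreatment; 0% = median of DMSO wells and 100% = median of geldanamycin control wells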
# HIF activator: HIF pathway transcriptional activation. U2OS HRE-luciferase reporter, luminescence; normalized: DMSO 0%, desferrioxamine 100%. 300,000 compounds, 0.32% hits. activation, % at 7.5 µM (by protocol);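 active = mean activation of at least 10% of the iron chelator positive control signal, with at least half of replicates also reaching 10%; inconclusive = mean and replicate majority disagree about reaching 10%; inactive = mean and most replicates under 10%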
# * marks the source's active call; other numbers are inactive results; ? = inconclusive; / = no result given.
SMILES,HSF1 inhib,T cruzi inh,HSF-1 act,Calb FLC,HIF activator
CCO[C@@H]1OC(C(N)=O)=C[C@H](c2ccccc2)[C@H]1CCCO,-5,-5,-13,-4,0
COc1cccc(C(=O)NCCS(=O)(=O)NC(C)CCc2ccccc2)c1 (stereo unspecified),-2,9,14,-2,-2
CCOC(=O)c1c(-c2ccccc2)csc1NC(=O)CCN1CCOCC1,30,-7,74*,32,0
COc1ccc(CNCC(O)COc2ccc(C(C)(C)c3ccccc3)cc2)cc1 (stereo unspecified),109,43,194*,8,-5
O=C(c1sccc1-c1ccccc1)N1CCN(S(=O)(=O)c2ccccc2F)CC1,-1,10,-7,-2,0
C/C(=N\O)c1sc(-c2ccccc2)nc1C,41,2,72*,-5,2
Clc1ccc2[nH]cc(-c3nnnn3-c3ccc4ccccc4c3)c2c1,2,69*,11,9,0
NC(CSCc1cccc(Br)c1)C(=O)O (stereo unspecified),39,-23,79*,2,1
CN1CCN(CC(O)c2ccccc2)CC1 (stereo unspecified),-2,55*,-16,3,0
Cn1nc(NC(=O)CC(C)(C)CC(=O)O)c2ccccc21,-1,-31,-14,3,0
Cc1ccc2[nH]c(=O)c(CN(Cc3ccco3)S(=O)(=O)c3c(C)ccc4nsnc34)cc2c1,1,32,-1,-5,0
Nc1cccc2c1C(=O)N(C(=O)/C=C/c1cccc(F)c1)C2=O,21,-32,22,-2,0
COc1cccc2[nH]c3c(N4CCCC(C)C4)ncnc3c12 (stereo unspecified),6,29,8,42,1
CCOc1ccc(NC(=O)CN(C)C(=O)c2cn(-c3ccccc3)nc2-c2cccs2)cc1OCC,7,22,-2,2,1
O=S(=O)(Nc1nc2ccccc2nc1NCC1CCCO1)c1cc(Cl)ccc1Cl (stereo unspecified),-7,-3,8,22,0
CCOCCCn1c(SCc2nc3ccccc3s2)nc2ccccc2c1=O,-8,13,-4,4,1
CN1CCN(c2ccc(S(=O)(=O)N3CCCCC3)cc2NC(=O)c2ccc(C#N)cc2)CC1,4,56*,2,13,-41
CC(C)c1ccc(CCNC(=O)CCNC(=O)c2ccc(Br)cc2)cc1,-3,2,4,-3,0
Cc1ccc(NC(=S)NC(=O)C2CCC2)cc1C,-59*,-1,-64,10,3
COc1cccc(/C=N/Nc2nc(Nc3ccc([N+](=O)[O-])cc3)nc(N3CCCC3)n2)c1O,-20,55*,-20,72*,0
CCOc1ccc(-c2n[nH]c(C)c2-c2ccccc2OC)c(O)c1,1,2,7,-4,1
COc1ccc(-c2nc(C#N)c(NCc3cccnc3)o2)cc1OC,-3,64*,3,-7,0
COC(=O)C1C(=O)c2c([nH]c(C(=O)OC3CCCCC3)c2C)CC1C (stereo unspecified),28,-8,68*,-2,4
CCN(CC)c1ccc(NC(=O)CSc2nc3nc(C)cc(C)c3c(=O)[nH]2)cc1,-3,3,-7,-7,386*
CCC(C)(O)c1[nH]c2ccc(C#N)cc2c1C (stereo unspecified),5,-10,4,-1,1
SMILES,HSF1 inhib,T cruzi inh,HSF-1 act,Calb FLC,HIF activator
COc1ccc(C(=O)/C=C/c2cc(C(=O)O)cc3c2OCOC3)c(O)c1,70,-18,95*,-2,0
O=C(N/N=C/c1sc(N2CCOCC2)nc1-c1ccccc1)c1ccc(O)cc1,19,-6,?,-2,0
COc1cc2nc(NC(=O)c3ccc(F)cc3Cl)sc(=O)c2cc1OC,18,-9,19,0,-1
COc1cccc(-c2cc(C(=O)N/N=C/c3ccco3)c3ccccc3n2)c1,26,-2,35,-1,0
CC(C)NC(=O)COC(=O)c1cccc(NS(=O)(=O)/C=C/c2ccccc2)c1,3,2,14,103*,0
CC(=O)N=c1sccn1CC(=O)c1ccc([N+](=O)[O-])cc1,14,-14,58*,-4,1
O=C(CCC(=O)c1ccc(F)cc1)Nc1cc(Cl)cc(Cl)c1,5,13,58*,-5,3
